Experimental data reported in the EternaBench riboswitch data.

Tested on: MS2 coat protein
Assay: apparent Kd, MS2 coat protein; higher = weaker binding; RNA-MaP array; FMN 200 µM where present
How it was run: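 Each design was made on Illumina sequencing-chip clusters by stalled E. coli RNA polymerase and titrated with SNAP-549-labelled MS2 coat protein from 0.7 or 1.5 nM, doubling to 3 µM, in the absence and then the presence of constant ligand. The buffer was 100 mM Tris-HCl pH 7.5, 80 mM KCl, 4 mM MgCl2, BSA, DTT, yeast tRNA and Tween-20. The apparent Kd is the median of filtered per-cluster fits of binding curves, with green signal normalised to red-channel RNA signal and control-cluster median Fmax.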

[1] = designed as: OFF switch for flavin mononucleotide, no ligand
[2] = ligand present: flavin mononucleotide, designed as: OFF switch for flavin mononucleotide
[3] = designed as: ON switch for flavin mononucleotide, no ligand
[4] = ligand present: flavin mononucleotide, designed as: ON switch for flavin mononucleotide

Row | Sequence | apparent Kd [1] [nM] | apparent Kd [2] [nM] | apparent Kd [3] [nM] | apparent Kd [4] [nM]
1 | AAUUAUUUAUGAGGAUAUUGUGGUGAAACACCACAAGAAGGCAUGAUACACAUGAGGAUCACCCAUGUGAGCCUGAUGCAUAUA | 17.2 | 28.4 | – | –
2 | UGUCGGAGCUGAGGAUAUUACAUGAGGAUCACCCAUGUAUGAACCAAUAGCUGGAAACAGCAAUGUAAGAAGGCUGCUCCGACA | 5.65 | 34.1 | – | –
3 | GGGAUAAGGCAGAAGGACAUGAGGAUCACCCAUGUAGGAUAUGCCUACAUCCGCAUCUUAGGUCUCGCUCUGUCGCGACCCUCU | – | – | 8.99 | 5.29
4 | CUUGUUUAUGUAGGAUAUGCCUGGCGUGCCUUUGCAGAAGGACAUGAGGAUCACCCAUGUAGUAUGAGGCUUACCCUUGUCGCC | 28.2 | 24.5 | – | –
5 | GUUUUGGGAGGAUAUGCGUGGAUUAUUUUCGUAUGUUGUUUACAUGAGGAUCACCCAUGUAGAAGGUCUAGAGC | 39.7 | 133 | – | –
6 | UUUUUUUACUAGGAUAUCGCCGCCGAAAGGCGGCGAGAAGGAGUAACAUGAGGAUCACCCAUGUGUCCUUUUUU | 21.9 | 74.2 | – | –
7 | UUAAUCUAUACAGGAUAUCCAUACGCUGCAUACGGAGAAGGGUAACAAUCAUGAGGACAUGAGGAUCACCCAUGUUUUGAGCAU | – | – | 42.8 | 26.3
8 | GACUGACGAGGAUAUACAUGAGGAUCACCCAUGUAAGAUCAGCGACGAUAGUCGCAAUGUAGAAGGCGUCAGUC | 29.8 | 293 | – | –
9 | CUUUAGUGAGGAUAUGUGGCUUCGAUCGUGAGAUCGAGGCUACAGAAGGCACAUGAGGAUCACCCAUGUACCUU | 14.3 | 17 | – | –
10 | GUUUCACAUGAGGAUCACCCAUGUGAGGAUAUAGAUUUGUUAGUGGUGAUUGGUGGAUUUAGAAGGCGCGUGAU | 81.3 | 66.2 | – | –
11 | GGAUUACAUGAGGAUCACCCAUGUGAGGAUAUCGAUGUCCUGGGUGGAGUGCGGGACUCGAGAAGGCACUUGGA | 60.5 | 229 | – | –
12 | CCUUGUAGCGGAGGAUAUGGGCCUCACUCAGUCAAAGAGUGAGAAACAUGAGGAUCACCCAUGUCCCAGAAGGCCGCUGCUUGG | – | – | 17.8 | 12.8
13 | CGGCGUAGCGUAAGGAUAUCGCGCGGUGUAAUUGUUGAGAAGGUACAUGAGGAUCACCCAUGUGGUCAGCCGGC | 40 | 40 | – | –
14 | AAAAAACAUGAGGAUCACCCAUGUGAGGAUAUGUAUAUCCCUAAAAAAGUGUGGGACUACAGAAGGCACUUGGA | 79.7 | 207 | – | –
15 | AGAAACUACGAGAAGGACAUAAAAGGUGCCGCAAACAUGAGGAUCACCCAUGUAGGAUAUCGUAGUUUCAGGAUCGUGAGAUCA | 28.4 | 262 | – | –
16 | GGUACUAUCACAGGAUAUGCUUUCCUUUGGGAAGCAGAAGGGUGUAACAUGAGGAUCACCCAUGUGGUGCCAGGGCGUGGGCCC | – | – | 154 | 17
17 | AACAUGUGAGGAUAUGUCACAUGGCUCUUCGGAGCAAGAUGACAGAAGGCACAUGAGGAUCACCCAUGUGCAUC | 13.8 | 22.6 | – | –
18 | GGUACUCAAAGAGUACCAAAACGAACAUGAGGAUCACCCAUGUAGGAUAUGCUACUCAAAGAGUAGCAGAAGGACAUGUGCCUA | – | 122 | – | –
19 | GGAAAGUAAGGAUAUGCGAACAAACAAACAAACAAAAGGGAACAUGAGGAUCACCCAUGUAGAAGGUGCAAACA | 46.3 | 35.9 | – | –
20 | UUUAUGUCAGGAUAUGAGGAGUAGAACAAUAGUACUACUCCUCAGAAGGGACAUGAGGAUCACCCAUGUUCCUC | 20.7 | 91.9 | – | –
21 | CCGGCUGCUGUGAGGAUAUGCCUGUGGGUGCGUGGGUAGAAGGCACAUGAGGAUCACCCAUGUCCUGCGGCUCG | 501 | 327 | – | –
22 | AUGGUACAUGAGGAUCACCCAUGUUAGGAUAUCGCGUGUUCUAAAACUAAGAGAUACACGAGAAGGGACGACAU | 90.2 | 67.7 | – | –
23 | GCGUAACAUGAGGAUCACCCAUGUACCCGAGAAUUCGGGUCUAGAAGGGUGACCGGUCGUUUGGCACAGGAUAUAGACGUUGUG | – | – | 30.7 | 11.3
24 | GAGCUAUGAGGAUAUGCAUAGAUACGGAUUCGUGUAGUACUACAUGAGGAUCACCCAUGUAGAAGGCGUGGCAG | 14.3 | 15.9 | – | –
25 | UCCUUGGUACAGAAGGACCGAGCUCAGUAGCAGGUAGGAUAUGUACAUGAGGAUCACCCAUGUCAGCGGUAAUUACCAGUUUUC | 57.5 | 24.2 | – | –
26 | AGCGGCGCAGACCACCGCAAAACCAGAAGGACAUGAGGAUCACCCAUGUAACAAAACAGGGCAAUGUAGGAUAUGGCAAACCCA | 11.1 | 12.6 | – | –
27 | GCGAUUUUGUAAGGAUAUACACGAGUUUUAAGUGUAGAAGGUACUUACAUGAGGAUCACCCAUGUAUUAAUGAUUACUAGUCGC | – | – | 6.99 | 6.33
28 | UUUUCACAUGAGGAUCACCCAUGUGAGGAUAUGGUUUCGCUGGCCGUAGCCAGUGGAACCAGAAGGCGCGUGAU | 60.7 | 66.4 | – | –
